Only some compounds are listed: those with a hit (about 2.4% of all), similar ones and a draw of the others.
Cneo AK release – Cryptococcus neoformans cell lysis inducers, primary screen, AK release luminescence, single concentration; C. neoformans lysis, adenylate kinase release luminescence, 4 h; normalised: neutral wells 0, clomiphene wells 100; AID 651654, 2012; lysis activity, % at 15 µM; 0.2% of 360,000 active;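 active = mean lysis activity across replicates of at least 80%, whatever share of replicates individually reach that level; inactive = mean lysis activity below 80%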
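Test system: log-phase Cryptococcus neoformans yeast cells. Input: 5 × 10^6 yeast cells/mL. Medium: fresh YPD growth medium. Doses: single dose. Incubation: static 4 h at 37 °C with compound, 1 h detection. Measured by: luminescent adenylate kinase detection reagent. Read-out: signal increase indicating cell lysis. Benchmarks: Clomiphene.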
GSIS activator – GLuc luminescence reporter in INS-1E cells, primary screen for activators of glucose-dependent secretion of insulin. activation, % at 16.6 µM. INS-1E GLuc reporter insulin secretion, 2-3 h. AID 743287, 2014. 0.61% of 370,000 active;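 active = lowest replicate activation of at least 40%, so every replicate reaches that level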;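 note: 0% = median of neutral control wells and 100% = median of IBMX positive control wells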
Rtt109 HAT inh – inhibitors of C. albicans Rtt109/Vps75 HAT, primary screen, biochemical, ThioGlo CoA-SH fluorescence, plate reader. purified Rtt109/Vps75, 4 h. inhibition, % at 34.9 µM. 0.16% of 330,000 active;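 active = inhibition of at least 50% in every replicate; inconclusive = best replicate reaches 50% inhibition but some replicates fall short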
Target sequence (Q5AAJ8 whole entry, looked up): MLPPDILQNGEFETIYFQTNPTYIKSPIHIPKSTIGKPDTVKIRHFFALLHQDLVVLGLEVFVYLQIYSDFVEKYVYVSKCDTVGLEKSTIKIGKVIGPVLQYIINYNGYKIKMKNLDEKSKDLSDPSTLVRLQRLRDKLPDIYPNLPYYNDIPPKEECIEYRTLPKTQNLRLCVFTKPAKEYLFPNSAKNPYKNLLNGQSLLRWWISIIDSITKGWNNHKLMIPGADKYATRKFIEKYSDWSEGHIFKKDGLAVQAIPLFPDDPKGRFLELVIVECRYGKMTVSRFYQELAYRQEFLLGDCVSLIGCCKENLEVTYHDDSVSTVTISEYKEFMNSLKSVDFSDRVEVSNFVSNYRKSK
HIV Env fusion – inhibitors of HIV-1 Env-driven cell-cell fusion, primary screen, HeLa-JRFL effector, CEM21 target cells, luciferase | inhibition, % at 12.3 µM | AID 651610, 2012 | 1.1% of 360,000 active;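 active = mean replicate inhibition score of at least 50 and every replicate individually at or above 50; inconclusive = only one of the two criteria met; inactive = mean below 50 and not all replicates reaching 50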;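 note: 0% = plate neutral controls and 100% = maraviroc near 300 nM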
dFosB act-1 – activators of delta FosB homodimer, primary screen, biochemical, fluorescence polarization, TAMRA-CDK5 oligo, single point; Protein FosB (Mus musculus), P13346; purified delta FosB; percent of positive-control signal above neutral wells; activation, % at 25 µM; 0.99% of 340,000 active;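 active = mean activation above about 17%, with every replicate also reaching it, limit read from the data, passing the limit was not always enough; inconclusive = only one of the two conditions met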
miR-122 sensor – miR-122 Renilla sensor signal increase in Huh7, primary screen, miR-122 inhibitor project, cell-based, single point, plate reader | 0.3% of 340,000 active | AID 602342, 2012 | activation (reporter increase), % at 12.5 µM | Huh7 miR-122 Renilla luciferase sensor, 48 h; neutral wells = 0, positive control = 100;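 active = mean replicate activation score at least 90 and every replicate individually at or above 90; inconclusive = only one of the two criteria met; inactive = neither criterion met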;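 note: higher luciferase means less miR-122 activity so hits act as miR-122 inhibitors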
dFosB act-2 – activators of mouse delta FosB DNA binding, confirmation, biochemical, fluorescence polarization, TAMRA-CDK5 oligo, cherry-picked samples; shares compounds with dFosB act-1; purified delta FosB; normalised: neutral wells 0, positive control 100; activation, % at 24.9 µM; 2,400 tested, under 10 active;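 active = highest replicate activation at or above 34% and every replicate reaching that threshold; inconclusive = meets only one of the two criteria; inactive = meets neither criterion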;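 note: higher polarization means more probe DNA bound by delta FosB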
Active calls of the source: *; [ ] = another dose, or the depositor's remark.

For O=C(Cn1c2ccccc2c(=O)c2ccccc21)Nc1ccccc1F the results were Rtt109 HAT inh -3, HIV Env fusion 37, dFosB act-1 37* and dFosB act-2 -2.
For O=C(c1cc(-c2cccc(Cl)c2)on1)N1CCN(c2ccc(F)cc2)CC1 the results were Cneo AK release 1, GSIS activator 11, Rtt109 HAT inh 0, HIV Env fusion 6, dFosB act-1 21* and dFosB act-2 -5.
`O=C(Cn1nnc(-c2ccccc2)n1)NNC(=O)c1ccc(Br)cc1` gave GSIS activator -2, Rtt109 HAT inh -4, HIV Env fusion -8, dFosB act-1 36* and dFosB act-2 2.
For O=C(c1cccc(F)c1)N1CC[C@@H]2[C@@H](CO)Nc3ccc(-c4ccccc4)cc3[C@@H]21 the results were GSIS activator -34.
`O=C(/C=C/c1ccccc1Cl)Nc1ccc2c(c1)C(=O)NC2=O` gave Cneo AK release -1, GSIS activator 4, Rtt109 HAT inh 5, HIV Env fusion 13, dFosB act-1 20*, miR-122 sensor 8 and dFosB act-2 0.
CNC[C@@H]1Oc2cc(C#CC3CCCC3)ccc2S(=O)(=O)N([C@@H](C)CO)C[C@H]1C was read as Cneo AK release -2, GSIS activator 0, HIV Env fusion 19[16.7 µM] and miR-122 sensor -25[16.7 µM].
Screening CNc1nc(N/N=C/c2ccc([N+](=O)[O-])cc2)nc(Nc2ccccc2)n1 returned GSIS activator -4, Rtt109 HAT inh 3, HIV Env fusion -8, dFosB act-1 41* and dFosB act-2 -9.
Screening O=C(NNc1ccccc1[N+](=O)[O-])Nc1ccccc1 returned GSIS activator -6, Rtt109 HAT inh 7, dFosB act-1 3 and miR-122 sensor -2.
Screening O=C(/C=C/c1ccccc1)NC(NC(=S)Nc1ccc(Cl)cc1)C(Cl)(Cl)Cl (configuration not stated) returned Cneo AK release -2, Rtt109 HAT inh 4, HIV Env fusion 61*, dFosB act-1 24*, miR-122 sensor 10 and dFosB act-2 -2.
For COc1ccccc1C(=O)Nc1ccc2c(c1)OC[C@H](C)N(C(C)=O)C[C@H](C)[C@@H](OC)CN(C)C2=O the results were Cneo AK release -1, GSIS activator -10 and HIV Env fusion -22[16.7 µM].
`COc1cc2c3nnc(-c4ccc(F)cc4)c-3cn(Cc3ccc(C)cc3)c2cc1OC` gave Cneo AK release -1, Rtt109 HAT inh 5, HIV Env fusion 20, dFosB act-1 inconclusive and miR-122 sensor -1.
Screening O=C(COC(=O)/C=C/c1ccc(Cl)cc1)Nc1ccc2[nH]c(=O)[nH]c2c1 returned Cneo AK release -1, GSIS activator 5, Rtt109 HAT inh -11, HIV Env fusion -14, dFosB act-1 22* and dFosB act-2 0.
For COc1ccccc1NC(=O)Nc1nnc(CC(=O)Nc2cccc(C)c2)s1 the results were GSIS activator -27, Rtt109 HAT inh 33, HIV Env fusion -2, dFosB act-1 32* and dFosB act-2 5.
For CC(=O)Oc1ccc(C(=O)Nc2cccc(C(=O)NC(C)(C)C)c2)cc1 the results were GSIS activator -10, Rtt109 HAT inh -2, HIV Env fusion 10 and dFosB act-1 -4.
For CNC[C@@H]1Oc2ccc(NC(=O)CCCN(C)C)cc2CC(=O)N([C@@H](C)CO)C[C@H]1C the results were GSIS activator 16 and HIV Env fusion -5[16.7 µM].
`CCCNC(=O)N1C[C@H](C)[C@@H](OC)CN(C)C(=O)c2cc(NC(=O)C3CCC3)ccc2OC[C@@H]1C` gave GSIS activator 7 and miR-122 sensor -7[16.7 µM].
For Cc1csc(NC(=O)COc2ccc3c(C)cc(=O)oc3c2)n1 the results were Cneo AK release 0, GSIS activator -2, Rtt109 HAT inh -4, dFosB act-1 54*, miR-122 sensor -2 and dFosB act-2 4.
Screening CC1CC(C)CN(C(=S)SCc2nc(N)nc(Nc3ccccc3)n2)C1 (configuration not stated) returned GSIS activator -24, Rtt109 HAT inh -1, HIV Env fusion 2, dFosB act-1 38* and dFosB act-2 3.
For CCCC#Cc1cnc2c(c1)C(=O)N([C@H](C)CO)C[C@@H](C)[C@@H](CN(C)C(=O)CN1CCOCC1)O2 the results were GSIS activator 11.
`O=C(Nc1cccc(Cl)c1)c1ccc2c(c1)SC1=NS(=O)(=O)CCN12` gave GSIS activator 5, Rtt109 HAT inh -1, HIV Env fusion -4, dFosB act-1 26* and dFosB act-2 -1.
O=C(C[C@@H]1CC[C@H]2[C@@H](COC[C@H](O)CN2C(=O)Nc2ccc(C(F)(F)F)cc2)O1)NCCc1ccncc1 was read as Cneo AK release -2, GSIS activator -11 and miR-122 sensor -4[16.7 µM].
For CC(=O)Nc1ccc(S(=O)(=O)Nc2ccc(S(=O)(=O)N3CCCCCC3)cc2)cc1 the results were Cneo AK release -7, Rtt109 HAT inh -20, HIV Env fusion -21, dFosB act-1 -12 and miR-122 sensor 21.
For CCC(=O)N1C[C@H](C)[C@@H](OC)CN(C)C(=O)c2cc(NC(=O)NC3CCCC3)ccc2OC[C@@H]1C the results were GSIS activator 4.
For COc1ccc2c3c([nH]c2c1)[C@@H](CO)N(S(C)(=O)=O)CC31CN(C(=O)c2ccncc2)C1 the results were GSIS activator 22.
Screening Cc1cnc(NC(=O)c2cc3c(C)nn(Cc4ccccc4Cl)c3s2)s1 returned GSIS activator 10, Rtt109 HAT inh -3, HIV Env fusion -19, dFosB act-1 30*, miR-122 sensor -7 and dFosB act-2 7.
